# ABHD5-PLIN5 inh – ABHD5-PLIN5 protein interaction inhibition. Q00G26+Q8WTS1. Split G. princeps luciferase complementation, luminescence, 4 h. inhibition, % at 4 µM. 360,000 tested, 0.78% active;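 active = inhibition above the mean inhibition across every tested compound plus 3 SD, cut at about 22% in these data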;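 note: 0% = DMSO only wells and the 100% control is not disclosed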
# Beta2AR agonist – human beta-2 adrenergic receptor agonism by FAP; 340,000 tested, 0.43% active; Am2.2-beta2AR cells, FAP receptor internalization, flow cytometry; P07550; response, % (no concentration beside the values);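 active = response above a set limit, near 3 SD of response in nonfluorescent compounds, cut at about 42% in these data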
# PfGluPho inh – PfG6PD (Plasmodium falciparum) enzyme inhibition; inhibition, % at 20 µM; PfGluPho enzyme, NADPH resazurin-diaphorase fluorescence; 350,000 tested, 0.78% active; AID 504690;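 active = inhibition reaching at least a set limit at 20 µM in the primary screen, cut at about 59% in these data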;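 note: 0% = DMSO wells with substrate and 100% = DMSO wells lacking glucose-6-phosphate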
# MC4R antag cAMP – blocks human MC4R cAMP signaling. MC4R-expressing cells, MTII-stimulated cAMP, LANCE TR-FRET. inhibition, % at 6.5 µM. 360,000 tested, 0.48% active. AID 540295;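 active = inhibition above its plate's cutoff, the mean of tested wells on that plate plus 3 SD, cut at about 29% in these data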;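 note: 0% = Melanotan II alone and 100% = Melanotan II plus saturating MCL0020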
# Target sequence (P32245 whole entry, looked up): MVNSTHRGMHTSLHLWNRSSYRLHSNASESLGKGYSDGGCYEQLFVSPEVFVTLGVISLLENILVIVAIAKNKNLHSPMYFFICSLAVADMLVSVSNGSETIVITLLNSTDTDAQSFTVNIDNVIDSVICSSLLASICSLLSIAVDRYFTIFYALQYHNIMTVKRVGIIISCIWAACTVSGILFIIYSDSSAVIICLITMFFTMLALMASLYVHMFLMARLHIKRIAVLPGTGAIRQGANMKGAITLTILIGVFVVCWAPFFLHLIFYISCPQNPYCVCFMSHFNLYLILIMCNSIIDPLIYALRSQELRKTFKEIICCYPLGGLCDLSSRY
#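 Assay system: U2OS-MC4R stable cell line; Also added: Melanotan II; Technique: Eu-cAMP/anti-cAMP TR-FRET, emission 671 nm; Times: 30-min compound, 1-h challenge, 1-h detection, room temperature.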
# MC4R ag barr – agonists of human melanocortin 4 receptor (MC4R) beta-arrestin | activation, % at 8.9 µM | P32245 | 360,000 tested, 0.98% active | U2OS MC4R beta-arrestin complementation, luminescence; percent of melanotan II response, DMSO zero | AID 540308;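 active = activation above a per-plate cutoff, the mean activation of sample wells on that plate plus 3 SD, cut at about 8% in these data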
# PfG6PD confirm – confirmation of Plasmodium falciparum G6PD inhibitors; recombinant PfGluPho, NADPH-diaphorase-resazurin fluorescence; 2,400 tested, 34% active; AID 504753; inhibition, % at 20 µM; shares compounds with PfGluPho inh;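 active = inhibition of at least 50% at 20 µM in any single replicate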;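 note: 0% = DMSO with substrate and 100% = DMSO lacking glucose-6-phosphate substrate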
# Diaphorase 10uM – counter-screen for P. falciparum G6PD inhibitors: diaphorase inhibitors, oxidizers | 820 tested, 39% active | diaphorase-coupled resazurin reduction, fluorescence, NADPH 10 uM | shares compounds with PfGluPho inh | AID 504862 | inhibition, % at 20 µM;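 active = average inhibition reaching 50% or more with the compound at 20 µM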;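 note: resorufin red fluorescence formed as diaphorase reduces resazurin using NADPH; 0% = DMSO with enzyme and 100% = DMSO without enzyme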
# Diaph ctr 30uM – diaphorase inhibition or oxidation at 30 uM NADPH; shares compounds with PfGluPho inh; Diaphorase/resazurin coupled assay, resorufin fluorescence; inhibition, % at 20 µM; 820 tested, 29% active;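 active = inhibition averaging 50% or more, tested at 20 µM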;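 note: 0% = DMSO with enzyme and 100% = DMSO wells lacking diaphorase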
# * hit, by the source's call; / = no result given. A selection: hits, their analogues and other compounds. The true share with any hit is near 3%.
SMILES,ABHD5-PLIN5 inh,Beta2AR agonist,PfGluPho inh,MC4R antag cAMP,MC4R ag barr,PfG6PD confirm,others
Cc1ccc(CNc2ccc(O)cc2)cc1,-12,-5,86*,-8,-2,64*,Diaphorase 10uM=20;Diaph ctr 30uM=22
CC(C)C[C@H]1CN(CCCC[C@@H]2CNC(=O)C(=O)N2CC2CCCCC2)C(=O)C(=O)N1Cc1ccccc1,2,/,/,/,/,/,
CN(O)/C=c1/ccc2c(n1)C(=O)C=CC=2,-8,-5,68*,-30,-1,58*,Diaphorase 10uM=-18;Diaph ctr 30uM=-12
Cc1ccc(NC(=O)c2cc3ccccc3o2)cc1Cl,6,5,100*,16,4,18,
O=C(CSc1nc2ccc(Cl)cc2[nH]1)NC1CCCc2ccccc21 (centres undefined),-3,-9,107*,14,1,55*,Diaphorase 10uM=42;Diaph ctr 30uM=34
C=C(CN(C)C)C(=O)c1ccc(C)cc1C,60*,29,68*,21,-4,45,
Cc1[nH]nc2c1C(c1ccc(-c3ccccc3C#N)o1)C(C#N)=C(N)O2 (centres undefined),-2,11,1,8,-2,/,
CC(=O)Nc1ccc(NC(=O)c2ccccc2Sc2ccc([N+](=O)[O-])cc2Cl)cc1,1,1,48,12,1,15,
COc1ccc(NC(=S)NC(NC(=O)CCl)C(Cl)(Cl)Cl)c([N+](=O)[O-])c1 (centres undefined),-5,3,65*,2,-1,48,
COc1cc(OC)c(/C=N/NC(=O)c2ccncc2)c(OC)c1,0,-2,2,-5,-1,/,
CCOC(=O)Cc1ccc(NC(=O)c2cccc([N+](=O)[O-])c2)cc1,-4,5,16,9,-2,/,
CCCCCn1c(-c2ccco2)nc2nc3ccccc3nc21,3,-12,64*,-6,2,34,
CC(C)c1ccc(NC2CCCN(C(=O)CN3CCCCC3=O)C2)cc1 (centres undefined),-10,/,1,0,1,/,
CCc1c(C)sc(NC(=O)C2CCCCC2C(=O)O)c1C(N)=O (centres undefined),-10,7,74*,2,-1,32,
Cc1cc(C)c(NC(=S)NCC2CCN(C(C)c3ccccc3)C2)c(C)c1 (centres undefined),14,12,84*,13,2,76*,Diaphorase 10uM=0;Diaph ctr 30uM=-3
S=C(NCc1ccccc1)NNc1nc2ccccc2[nH]1,-13,3,77*,1,-4,45,
COc1cccc2nc3cc(C)c(C)cc3nc12,-26,9,96*,-30,1,57*,Diaphorase 10uM=46;Diaph ctr 30uM=43
COC(=O)c1cc2ccccc2c(-c2c(OC)c(C(=O)OC)cc3ccccc23)c1OC,0,23,89*,2,3,33,
Cc1ccc(N(CC(=O)N/N=C/c2cccs2)S(C)(=O)=O)cc1,1,5,12,-3,-1,/,
CC(C)c1ccc(-c2nn(-c3ccccc3)cc2C(=O)NCC2CCCO2)cc1 (centres undefined),9,-7,15,9,0,/,
Cc1cc(C)c2nc(NC(=O)[C@@H](NC(=O)c3cccc(S(=O)(=O)N4CCOCC4)c3)C(C)C)sc2c1,1,3,-14,5,-1,/,
O=C(CNC(=O)N1CC(=O)Nc2ccccc21)Nc1ccccc1,0,-20,1,8,-2,/,
CCc1nonc1NC(=O)c1oc2cc(C)c(Cl)cc2c1C,-13,-4,-3,11,1,/,
CC(=O)c1cccc(N2C(=NC(=O)C3CCCCC3)SC3CS(=O)(=O)CC32)c1 (centres undefined),-3,-17,12,6,0,/,
Cc1ccc2c(c1)C(=O)C(=O)N2Cc1ccc(F)cc1,16,15,14,-14,-1,/,
